How the values were obtained:
[1] = test system: Human immunodeficiency virus 1; assay: Antiviral activity against HIV 1 in HeLa-CD4/CCR5 cells assessed as inhibition of viral infectivity after 48 hrs by MAGI assay; assay type: functional, organism-based; conditions: Human immunodeficiency virus 1, MAGI-CCR5, 48 h
Method in brief: (§1)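 HeLa-CD4/CCR5-LTR/β-gal target cells at 10⁴ cells/well, plated the day before infection; inoculated with virus at 60 MAGI U/well and cultured with graded compound concentrations in fresh medium. After 48 h, X-Gal-stained blue cells were counted per well. EC50 (50% block of infection) was interpolated from the two concentrations bracketing 50% inhibition; three independent experiments.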

HeLa = assay: Cytotoxicity against human HeLa cells expressing CD4/CCR5 at 10 uM; assay type: cell-based
[2] = Cytotoxicity against human HeLa cells expressing CD4/CCR5; assay type: cell-based
[3] = Therapeutic index, ratio of CC50 for HeLa-CD4/CCR5 cells to EC50 for HIV 1 in HeLa-CD4/CCR5 cells assessed as inhibition of viral infectivity; assay type: cell-based; conditions: human, read-out: Ratio CC50/EC50
[4] = test system: Human immunodeficiency virus 2; assay: Antiviral activity against HIV 2 ROD in HeLa-CD4/CCR5 cells assessed as inhibition of viral infectivity after 48 hrs by MAGI assay; assay type: functional, organism-based; conditions: Human immunodeficiency virus 2, ISOLATE ROD, MAGI-CCR5, 48 h; method in brief: as §1
[5] = test system: Human immunodeficiency virus 2; assay: Antiviral activity against HIV 2 EHO in HeLa-CD4/CCR5 cells assessed as inhibition of viral infectivity after 48 hrs by MAGI assay; assay type: functional, organism-based; conditions: Human immunodeficiency virus 2, EHO, MAGI-CCR5, 48 h; method in brief: as §1
[6] = test system: Human immunodeficiency virus 1; assay: Antiviral activity against HIV 1 BaL in HeLa-CD4/CCR5 cells assessed as inhibition of viral infectivity after 48 hrs by MAGI assay; assay type: functional, organism-based; conditions: Human immunodeficiency virus 1, BaL, MAGI-CCR5, 48 h; method in brief: as §1
[7] = test system: Human immunodeficiency virus 1; assay: Antiviral activity against HIV 1 NL4-3 in HeLa-CD4/CCR5 cells assessed as inhibition of viral infectivity after 48 hrs by MAGI assay; assay type: functional, organism-based; conditions: Human immunodeficiency virus 1, NL4-3, MAGI-CCR5, 48 h; method in brief: as §1
[8] = test system: Human immunodeficiency virus 2; assay: Ratio of PD 404182 EC50 to compound EC50 for HIV 2 ROD in HeLa-CD4/CCR5 cells assessed as inhibition of viral infectivity after 48 hrs by MAGI assay; assay type: functional, ISOLATE ROD
[9] = test system: Human immunodeficiency virus 2; assay: Ratio of PD 404182 EC50 to compound EC50 for HIV 2 EHO in HeLa-CD4/CCR5 cells assessed as inhibition of viral infectivity after 48 hrs by MAGI assay; assay type: functional
[10] = test system: Human immunodeficiency virus 1; assay: Ratio of PD 404182 EC50 to compound EC50 for HIV 1 BaL in HeLa-CD4/CCR5 cells assessed as inhibition of viral infectivity after 48 hrs by MAGI assay; assay type: functional
[11] = test system: Human immunodeficiency virus 1; assay: Ratio of PD 404182 EC50 to compound EC50 for HIV 1 NL4-3 in HeLa-CD4/CCR5 cells assessed as inhibition of viral infectivity after 48 hrs by MAGI assay; assay type: functional

| Compound | EC50 [1] [µM] | further results |
| --- | --- | --- |
| N#Cc1ccc(-c2ccc3c(c2)SC(=N)N2CCCN=C32)cc1 | 0.44 | – |
| COc1ccc(-c2ccc3c(c2)SC(=N)N2CCCN=C32)cc1Cl | 0.32 | – |
| COc1cccc(-c2ccc3c(c2)SC(=N)N2CCCN=C32)c1 | 0.15 | – |
| N=C1Sc2cc(-c3ccc4c(C(=O)C(F)(F)F)c[nH]c4c3)ccc2C2=NCCCN12 | > 1 | Activity (HeLa): Toxic |
| CS(=O)(=O)N1CCC2(CC1)CN=C1c3ccc(Br)cc3SC(=N)N1C2 | 1.81 | – |
| N=C1Sc2cc(-c3cccnc3)ccc2C2=NCCCN12 | 0.45 | – |
| N=C1Sc2cc(-c3cccc([N+](=O)[O-])c3)ccc2C2=NCCCN12 | 1.26 | – |
| N=C1Sc2cc(Br)ccc2C2=NCCCN12 | 0.25 | – |
| N=C1Sc2cc(-c3ccc4ncccc4c3)ccc2C2=NCCCN12 | 0.25 | – |
| N=C1Sc2cc(Br)ccc2C2=NCC3(CCN(C(N)=O)CC3)CN12 | > 10 | – |
| N=C1Sc2cc(-c3ccccc3-c3ccccc3)ccc2C2=NCCCN12 | 0.32 | – |
| COc1ccc(-c2ccc3c(c2)SC(=N)N2CCCN=C32)cc1OC | 0.27 | – |
| COC(=O)N1CCC2(CC1)CN=C1c3ccc(Br)cc3SC(=N)N1C2 | 0.44 | – |
| CC(O)c1cccc(-c2ccc3c(c2)SC(=N)N2CCCN=C32)c1 (racemic) | 1.19 | – |
| N=C1Sc2cc(-c3cc4ccccc4s3)ccc2C2=NCCCN12 | 0.26 | – |
| COc1ccccc1-c1ccc2c(c1)SC(=N)N1CCCN=C21 | 0.41 | – |
| N#Cc1cccc(-c2ccc3c(c2)SC(=N)N2CCCN=C32)c1 | 1.17 | – |
| N=C1Sc2cc(-c3ccc4c(c3)OCCO4)ccc2C2=NCCCN12 | 0.26 | – |
| N=C1Sc2cc(-c3ccsc3)ccc2C2=NCCCN12 | 0.22 | – |
| COc1ccc(-c2ccc3c(c2)SC(=N)N2CCCN=C32)cc1 | 0.24 | – |
| CC(=O)N1CCC2(CC1)CN=C1c3ccc(Br)cc3SC(=N)N1C2 | 2.74 | – |
| N=C1Sc2cc(-c3ccc(OC(F)(F)F)cc3)ccc2C2=NCCCN12 | 0.38 | – |
| CSc1ccc(-c2ccc3c(c2)SC(=N)N2CCCN=C32)cc1 | 0.2 | – |
| N=C1Sc2cc(-c3ccc([N+](=O)[O-])cc3)ccc2C2=NCCCN12 | 0.46 | – |
| N=C1Sc2cc(-c3cccc(O)c3)ccc2C2=NCCCN12 | 2.62 | – |

| Compound | EC50 [1] [µM] | further results |
| --- | --- | --- |
| CC(C)Oc1cccc(-c2ccc3c(c2)SC(=N)N2CCCN=C32)c1 | 0.32 | – |
| COC(=O)c1cccc(-c2ccc3c(c2)SC(=N)N2CCCN=C32)c1 | 0.39 | – |
| N=C1Sc2cc(-c3ccco3)ccc2C2=NCCCN12 | 0.26 | – |
| N=C1Sc2cc(-c3ccc4ccccc4c3)ccc2C2=NCCCN12 | 0.2 | – |
| N=C1Sc2ccccc2C2=NCCCN12 | 0.44 | CC50 [2]: > 100 µM; selectivity ratio [3]: > 200; EC50 [4]: 0.3 µM; EC50 [5]: 0.31 µM; EC50 [6]: 0.37 µM; EC50 [7]: 0.38 µM |
| N=C1Sc2cc(-c3cccc4ccccc34)ccc2C2=NCCCN12 | 0.39 | – |
| CC1(C)CN=C2c3ccccc3SC(=N)N2C1 | 0.24 | – |
| N=C1Sc2cc(-n3cccn3)ccc2C2=NCCCN12 | 0.42 | – |
| N=C1Sc2cc(Br)ccc2C2=NCC3(CCOCC3)CN12 | 1.73 | – |
| CS(=O)(=O)Nc1cccc(-c2ccc3c(c2)SC(=N)N2CCCN=C32)c1 | > 10 | – |
| N=C1Sc2cc(-c3cc4ccccc4o3)ccc2C2=NCCCN12 | 0.2 | – |
| N=C1Sc2cc(-c3ccc4c(c3)OCO4)ccc2C2=NCCCN12 | 0.15 | Ratio EC50 [8]: 3; Ratio EC50 [9]: 2; Ratio EC50 [10]: 3; Ratio EC50 [11]: 2; EC50 [4]: 0.1 µM; EC50 [5]: 0.14 µM; EC50 [6]: 0.13 µM; EC50 [7]: 0.23 µM |
| N=C1Sc2cc(-c3ccc(C(F)(F)F)cc3)ccc2C2=NCCCN12 | 0.55 | – |
| N=C1Sc2cc(-c3ccc(C(N)=O)cc3)ccc2C2=NCCCN12 | 8.71 | – |
| N=C1Sc2cc(-c3ccc4[nH]cc(C(=O)C(F)(F)F)c4c3)ccc2C2=NCCCN12 | > 1 | Activity (HeLa): Toxic |
| N=C1Sc2cc(-c3ccccc3)ccc2C2=NCCCN12 | 0.24 | – |
| COc1ccc(Cl)cc1-c1ccc2c(c1)SC(=N)N1CCCN=C21 | 0.48 | – |
| N=C1Sc2cc(-n3ccnc3)ccc2C2=NCCCN12 | 5.12 | – |
| N=C1Sc2cc(Br)ccc2C2=NCC3(CCCCC3)CN12 | 0.25 | – |
| COC(=O)c1ccc(-c2ccc3c(c2)SC(=N)N2CCCN=C32)cc1 | 0.81 | – |
| CC(=O)Nc1cccc(-c2ccc3c(c2)SC(=N)N2CCCN=C32)c1 | > 10 | – |
| COc1ccc(CN2CCC3(CC2)CN=C2c4ccc(Br)cc4SC(=N)N2C3)cc1 | 1.45 | – |
| N=C1Sc2cc(-c3ccncc3)ccc2C2=NCCCN12 | 0.54 | – |
| COc1cc(-c2ccc3c(c2)SC(=N)N2CCCN=C32)cc(OC)c1OC | 0.25 | – |
| N=C1Sc2cc(-c3cccc(-c4ccccc4)c3)ccc2C2=NCCCN12 | 1.35 | – |

Source: ChEMBL document CHEMBL2157882, “Structure-activity relationship study of pyrimido[1,2-c][1,3]benzothiazin-6-imine derivatives for potent anti-HIV agents” (Bioorg Med Chem, 2012)
